Where a SMILES comes first, the peptide text is derived from it. Bridges are numbered along the chain shown (N, C = ends). Triazole bridges read from a SMILES are 1,4-linked. [ ]: non-standard residue; d: D form. Lys(N3) = [N-]=[N+]=NCCCC[C@H](N)C(=O)O; Nle = CCCC[C@H](N)C(=O)O; Pra = C#CC[C@H](N)C(=O)O
Assays:
Type in all cases: functional, cell-based
Melanocortin receptor 4 = Melanocortin receptor 4 (Mus musculus, UniProt P56450); assay: Activity at mouse MC4R expressed in HEK293 cells assessed as cAMP accumulation by CRE/beta-galactosidase reporter gene assay
Procedure, shortened: (§1)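 Stably transfected HEK-293 cells transiently transfected with 4 μg CRE/β-galactosidase reporter, 5000–15000 cells plated on collagen-treated wells overnight. Lysates frozen −80 °C; ONPG substrate at 37 °C, OD405 normalized to protein (OD595).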

Melanocortin receptor 3 = Melanocortin receptor 3 (Mus musculus, UniProt P33033); assay: Activity at mouse MC3R expressed in HEK293 cells assessed as cAMP accumulation by CRE/beta-galactosidase reporter gene assay; procedure, shortened: as §1
Melanocortin receptor 5 = Melanocortin receptor 5 (Mus musculus, UniProt P41149); assay: Activity at mouse MC5R expressed in HEK293 cells assessed as cAMP accumulation by CRE/beta-galactosidase reporter gene assay; procedure, shortened: as §1
[1] = molecular target: Melanocyte-stimulating hormone receptor (Mus musculus, UniProt Q01727); assay: Activity at mouse MC1R expressed in HEK293 cells assessed as cAMP accumulation by CRE/beta-galactosidase reporter gene assay; procedure, shortened: as §1
Chain of Melanocyte-stimulating hormone receptor (Q01727 whole entry): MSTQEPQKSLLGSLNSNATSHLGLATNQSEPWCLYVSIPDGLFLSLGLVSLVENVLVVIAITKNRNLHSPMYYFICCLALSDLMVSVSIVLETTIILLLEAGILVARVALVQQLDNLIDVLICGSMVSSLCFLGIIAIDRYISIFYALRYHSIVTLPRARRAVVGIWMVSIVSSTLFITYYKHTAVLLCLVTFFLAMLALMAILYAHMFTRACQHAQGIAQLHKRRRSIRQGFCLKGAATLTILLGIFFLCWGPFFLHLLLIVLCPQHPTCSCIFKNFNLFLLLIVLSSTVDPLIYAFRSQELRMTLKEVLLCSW

Chain of Melanocortin receptor 4 (P56450 whole entry): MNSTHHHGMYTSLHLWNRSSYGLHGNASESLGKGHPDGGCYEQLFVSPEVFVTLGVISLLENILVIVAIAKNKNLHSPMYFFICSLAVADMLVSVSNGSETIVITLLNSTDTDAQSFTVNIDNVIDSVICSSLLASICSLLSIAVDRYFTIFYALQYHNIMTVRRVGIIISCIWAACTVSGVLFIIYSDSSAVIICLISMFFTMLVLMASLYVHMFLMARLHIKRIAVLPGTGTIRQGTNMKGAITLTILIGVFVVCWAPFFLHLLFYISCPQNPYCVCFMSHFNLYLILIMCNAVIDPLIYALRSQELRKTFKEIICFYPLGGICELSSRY
Chain of Melanocortin receptor 3 (P33033 whole entry): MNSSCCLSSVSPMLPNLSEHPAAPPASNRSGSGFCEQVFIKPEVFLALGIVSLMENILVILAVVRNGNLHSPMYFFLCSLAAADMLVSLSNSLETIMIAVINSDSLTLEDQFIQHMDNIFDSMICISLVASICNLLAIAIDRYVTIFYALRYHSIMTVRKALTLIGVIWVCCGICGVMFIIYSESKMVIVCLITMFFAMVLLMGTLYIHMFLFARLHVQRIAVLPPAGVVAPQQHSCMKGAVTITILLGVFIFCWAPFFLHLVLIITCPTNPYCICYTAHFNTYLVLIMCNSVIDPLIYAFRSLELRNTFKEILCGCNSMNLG
Chain of Melanocortin receptor 5 (P41149 whole entry): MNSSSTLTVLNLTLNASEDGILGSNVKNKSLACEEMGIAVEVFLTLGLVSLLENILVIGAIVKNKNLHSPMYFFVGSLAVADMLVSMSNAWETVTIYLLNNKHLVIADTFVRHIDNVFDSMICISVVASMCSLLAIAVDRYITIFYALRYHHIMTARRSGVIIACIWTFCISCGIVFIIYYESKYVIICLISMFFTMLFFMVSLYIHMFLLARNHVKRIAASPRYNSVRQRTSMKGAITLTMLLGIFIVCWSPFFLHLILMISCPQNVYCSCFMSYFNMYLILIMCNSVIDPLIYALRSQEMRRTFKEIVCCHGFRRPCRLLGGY

Which EC50 (Melanocortin receptor 4) does the source give for CCCC[C@H](NC(C)=O)C(=O)N[C@@H](CC(=O)O)C(=O)N[C@@H](Cc1c[nH]cn1)C(=O)N[C@H](Cc1ccccc1)C(=O)N[C@@H](CCCN=C(N)N)C(=O)N[C@@H](Cc1c[nH]c2ccccc12)C(=O)N[C@@H](CCCCN)C(N)=O here?
The EC50 was 0.21 nM.

And the EC50 (Melanocortin receptor 3)?
Its EC50 is 1.1 nM.

Which EC50 (Melanocortin receptor 5) does the source give for C#CC[C@H](NC(=O)[C@H](Cc1c[nH]c2ccccc12)NC(=O)[C@H](CCCNC(=N)N)NC(=O)[C@@H](Cc1ccccc1)NC(=O)[C@H](Cc1cnc[nH]1)NC(=O)[C@H](CCCCN=[N+]=[N-])NC(=O)[C@H](CCCC)NC(C)=O)C(N)=O here?
Its EC50 is 1.9 nM.

Which results are given for CCCCCC[C@H](NC(=O)[C@H](Cc1c[nH]c2ccccc12)NC(=O)[C@H](CCCNC(=N)N)NC(=O)[C@@H](Cc1ccccc1)NC(=O)[C@H](Cc1cnc[nH]1)NC(=O)[C@H](CN=[N+]=[N-])NC(=O)[C@H](CCCC)NC(C)=O)C(N)=O?
EC50 (Melanocortin receptor 4): 0.14 nM; EC50 (Melanocortin receptor 5): 0.13 nM; EC50 [1]: 0.53 nM; EC50 (Melanocortin receptor 3): 1.32 nM

What does the source list for CCCC[C@H](NC(C)=O)C(=O)N[C@H]1Cc2cn(nn2)CCCC[C@@H](C(N)=O)NC(=O)[C@H](Cc2c[nH]c3ccccc23)NC(=O)[C@H](CCCNC(=N)N)NC(=O)[C@@H](Cc2ccccc2)NC(=O)[C@H](Cc2cnc[nH]2)NC1=O?
EC50 (Melanocortin receptor 4): 1.62 nM; EC50 (Melanocortin receptor 5): 1.93 nM; EC50 [1]: 5.18 nM; EC50 (Melanocortin receptor 3): 3.14 nM

CCCC[C@H](NC(C)=O)C(=O)N[C@H]1CCc2cn(nn2)CCC[C@@H](C(N)=O)NC(=O)[C@H](Cc2c[nH]c3ccccc23)NC(=O)[C@H](CCCNC(=N)N)NC(=O)[C@@H](Cc2ccccc2)NC(=O)[C@H](Cc2cnc[nH]2)NC1=O was tested. Which EC50 (Melanocortin receptor 4) did it give?
Its EC50 is 0.22 nM.

What about the EC50 (Melanocortin receptor 5) of the same compound?
Its EC50 is 0.34 nM.

And the EC50 [1]?
Its EC50 is 0.11 nM.

What about the EC50 (Melanocortin receptor 3) of the same compound?
The EC50 was 0.29 nM.

For CCCC[C@H](NC(C)=O)C(=O)N[C@H]1CCCc2cn(nn2)CC[C@@H](C(N)=O)NC(=O)[C@H](Cc2c[nH]c3ccccc23)NC(=O)[C@H](CCCNC(=N)N)NC(=O)[C@@H](Cc2ccccc2)NC(=O)[C@H](Cc2cnc[nH]2)NC1=O, which EC50 (Melanocortin receptor 4) is on record?
The EC50 was 0.051 nM.

And the EC50 (Melanocortin receptor 5)?
Its EC50 is 0.042 nM.

What about the EC50 [1] of the same compound?
The EC50 was 0.1 nM.

What about the EC50 (Melanocortin receptor 3) of the same compound?
The EC50 was 0.21 nM.

How did the EC50 [1] turn out when CCCC[C@H](NC(C)=O)C(=O)N[C@H]1CCCCc2cn(nn2)C[C@@H](C(N)=O)NC(=O)[C@H](Cc2c[nH]c3ccccc23)NC(=O)[C@H](CCCNC(=N)N)NC(=O)[C@@H](Cc2ccccc2)NC(=O)[C@H](Cc2cnc[nH]2)NC1=O was run?
The EC50 was 0.087 nM.

And the EC50 (Melanocortin receptor 3)?
The EC50 was 0.2 nM.

CCCC[C@H](NC(C)=O)C(=O)N[C@H]1CCCn2cc(nn2)CC[C@@H](C(N)=O)NC(=O)[C@H](Cc2c[nH]c3ccccc23)NC(=O)[C@H](CCCNC(=N)N)NC(=O)[C@@H](Cc2ccccc2)NC(=O)[C@H](Cc2cnc[nH]2)NC1=O was tested. Which EC50 (Melanocortin receptor 4) did it give?
The EC50 was 0.85 nM.

What about the EC50 (Melanocortin receptor 5) of the same compound?
The EC50 was 1.88 nM.

And the EC50 [1]?
Its EC50 is 0.71 nM.

And the EC50 (Melanocortin receptor 3)?
Its EC50 is 1.91 nM.

For CCCC[C@H](NC(C)=O)C(=O)N[C@H]1CCn2cc(nn2)CCC[C@@H](C(N)=O)NC(=O)[C@H](Cc2c[nH]c3ccccc23)NC(=O)[C@H](CCCNC(=N)N)NC(=O)[C@@H](Cc2ccccc2)NC(=O)[C@H](Cc2cnc[nH]2)NC1=O, which EC50 (Melanocortin receptor 4) is on record?
The EC50 was 0.048 nM.

And the EC50 (Melanocortin receptor 5)?
Its EC50 is 0.045 nM.

What about the EC50 [1] of the same compound?
Its EC50 is 0.074 nM.

What about the EC50 (Melanocortin receptor 3) of the same compound?
The EC50 was 0.2 nM.

Which results are given for CCCC[C@H](NC(C)=O)C(=O)N[C@H]1Cn2cc(nn2)CCCC[C@@H](C(N)=O)NC(=O)[C@H](Cc2c[nH]c3ccccc23)NC(=O)[C@H](CCCNC(=N)N)NC(=O)[C@@H](Cc2ccccc2)NC(=O)[C@H](Cc2cnc[nH]2)NC1=O?
EC50 (Melanocortin receptor 4): 0.14 nM; EC50 [1]: 0.53 nM; EC50 (Melanocortin receptor 3): 0.6 nM

With CCCC[C@H](NC(C)=O)C(=O)N[C@H]1CCc2cn(nn2)CC[C@@H](C(N)=O)NC(=O)[C@H](Cc2c[nH]c3ccccc23)NC(=O)[C@H](CCCNC(=N)N)NC(=O)[C@@H](Cc2ccccc2)NC(=O)[C@H](Cc2cnc[nH]2)NC1=O as the compound, how does the EC50 (Melanocortin receptor 4) read?
The EC50 was 0.14 nM.

And the EC50 (Melanocortin receptor 5)?
Its EC50 is 0.15 nM.

What about the EC50 [1] of the same compound?
Its EC50 is 0.32 nM.

And the EC50 (Melanocortin receptor 3)?
The EC50 was 0.63 nM.

For CCCC[C@H](NC(C)=O)C(=O)N[C@H]1CCn2cc(nn2)CC[C@@H](C(N)=O)NC(=O)[C@H](Cc2c[nH]c3ccccc23)NC(=O)[C@H](CCCNC(=N)N)NC(=O)[C@@H](Cc2ccccc2)NC(=O)[C@H](Cc2cnc[nH]2)NC1=O, which EC50 (Melanocortin receptor 4) is on record?
Its EC50 is 0.067 nM.

And the EC50 (Melanocortin receptor 5)?
Its EC50 is 0.07 nM.

And the EC50 [1]?
The EC50 was 0.2 nM.

What about the EC50 (Melanocortin receptor 3) of the same compound?
Its EC50 is 0.29 nM.

Which EC50 (Melanocortin receptor 4) does the source give for CCCC[C@H](NC(C)=O)C(=O)N[C@H]1CCCCn2cc(nn2)C[C@@H](C(N)=O)NC(=O)[C@H](Cc2c[nH]c3ccccc23)NC(=O)[C@H](CCCNC(=N)N)NC(=O)[C@@H](Cc2ccccc2)NC(=O)[C@H](Cc2cnc[nH]2)NC1=O (Ac-[Nle][Lys(N3)]H[dF]RW[Pra]-NH2; triazole 2-7) here?
The EC50 was 0.58 nM.

And the EC50 (Melanocortin receptor 5)?
The EC50 was 1.76 nM.

And the EC50 [1]?
The EC50 was 0.85 nM.

And the EC50 (Melanocortin receptor 3)?
The EC50 was 3.7 nM.
